In ChEMBL document CHEMBL4425094, “Novel Benzo[a]quinolizidine Analogs Induce Cancer Cell Death through Paraptosis and Apoptosis” (J Med Chem, 2016):
Calls of active or inactive are those of the source. The rule behind the calls is not given here.

How the values were obtained:
PC-3 [1] = test: Induction of ER stress in human PC3 cells assessed as GRP78 upregulation incubated for 22 hrs after ER stress inhibitor 4-PBA exposure for 2 hrs by Western blot analysis; type: functional, cell-based
Procedure, shortened: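 PC3 cells pretreated 2 h with 4-PBA (100 μM), then compound added for a further 22 h. Viability measured by MTT. GRP78 assessed by Western blot, along with XBP1 mRNA splicing analysis. Morphology by phase contrast.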

PC-3M = test: Induction of immature autophagy i in human PC3M-lluc-C6 cells xenografted in athymic Balb/c mouse assessed as increase in p62 protein levels at 15 mg/kg, ip administered every 2 days for 18 days by Western blot and immunohistochemical staining method; type: functional, organism-based
Procedure, shortened: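 Male athymic BALB/c-nu mice (6 weeks) carried subcutaneous right-flank PC3M-luc-C6 xenografts (5 × 10^6 cells). At ~0.1 cm3 they were grouped (n = 5) and given 15 mg/kg i.p. suspension every 2 days; placebo and docetaxel 15 mg/kg were controls. Tumors were analyzed by Western blot and by immunohistochemistry (anti-LC3 1:800, anti-p62 1:500, overnight 4 °C, HRP/DAB, hematoxylin counterstain).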

[2] = target: T1, Eukaryotic translation initiation factor 2-alpha kinase 3 (Homo sapiens) (UniProt Q9NZJ5); test: Activation of PERK phosphorylation in human PC3 cells assessed as eIF2alpha phosphorylation after 24 hrs by Western blot analysis; type: cell-based
T1 sequence (whole entry): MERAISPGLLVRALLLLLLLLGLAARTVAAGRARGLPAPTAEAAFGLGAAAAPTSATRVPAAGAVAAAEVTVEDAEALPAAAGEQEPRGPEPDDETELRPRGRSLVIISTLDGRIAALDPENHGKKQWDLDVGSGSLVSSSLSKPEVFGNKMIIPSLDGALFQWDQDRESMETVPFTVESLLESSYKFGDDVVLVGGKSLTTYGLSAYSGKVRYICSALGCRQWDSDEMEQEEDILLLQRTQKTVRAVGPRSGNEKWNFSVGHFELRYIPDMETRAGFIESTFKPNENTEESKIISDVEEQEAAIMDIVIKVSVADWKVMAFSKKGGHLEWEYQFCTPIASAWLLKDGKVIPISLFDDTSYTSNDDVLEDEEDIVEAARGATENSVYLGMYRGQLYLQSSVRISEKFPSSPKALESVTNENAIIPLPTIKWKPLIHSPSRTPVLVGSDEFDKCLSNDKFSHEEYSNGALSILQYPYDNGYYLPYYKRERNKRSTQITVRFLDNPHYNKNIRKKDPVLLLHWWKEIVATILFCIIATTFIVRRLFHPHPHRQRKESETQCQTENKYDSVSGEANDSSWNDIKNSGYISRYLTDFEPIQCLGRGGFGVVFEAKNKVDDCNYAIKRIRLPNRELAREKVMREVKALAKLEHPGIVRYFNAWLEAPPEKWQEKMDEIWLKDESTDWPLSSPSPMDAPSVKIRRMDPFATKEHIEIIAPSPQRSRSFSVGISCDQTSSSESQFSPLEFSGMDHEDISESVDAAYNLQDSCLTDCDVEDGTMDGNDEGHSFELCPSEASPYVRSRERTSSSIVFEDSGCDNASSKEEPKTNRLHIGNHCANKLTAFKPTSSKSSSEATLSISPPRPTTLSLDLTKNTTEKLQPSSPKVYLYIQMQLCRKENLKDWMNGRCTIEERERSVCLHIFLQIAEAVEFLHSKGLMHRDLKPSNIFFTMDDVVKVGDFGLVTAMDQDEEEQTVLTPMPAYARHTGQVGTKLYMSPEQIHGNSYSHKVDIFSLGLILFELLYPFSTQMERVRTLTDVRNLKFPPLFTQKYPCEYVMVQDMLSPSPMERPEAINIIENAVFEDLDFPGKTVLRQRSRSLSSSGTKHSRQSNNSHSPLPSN
Procedure, shortened: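 PC3 cells in RPMI 1640 with 10% FBS, treated with compound for timed intervals. DMSO vehicle control. Lysis in RIPA buffer, 40 μg protein per lane on SDS-PAGE, transfer to nitrocellulose. Primary antibodies overnight at 4 °C, HRP-secondary 45 min, ECL detection. GAPDH or β-actin used as loading control.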

MCF7 = test: Cytotoxicity against human MCF7 cells assessed as cell growth inhibition after 24 hrs by MTT assay; type: functional, cell-based; details: MCF7, 24 h
Procedure, shortened: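 Cells seeded 24 h in RPMI 1640 + 10% FBS. RWPE-1 was kept in K-SFM with bovine pituitary extract and EGF. Cells then exposed to compounds for 24 h at 37 °C, 5% CO2, with DMSO vehicle and docetaxel as positive control. MTT added for 4 h, absorbance read at 570 nm. Triplicate runs, IC50 reported as mean of three experiments.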

PC-3 [3] = test: Induction of cytoplasmic vacuolation in human PC3 cells assessed as increase in size and number of vacuoles at 1 uM by phase-contrast microscopic analysis; type: functional, cell-based; details: TDE = time-dependent effect
Procedure, shortened: (§1)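 PC3 cells in RPMI 1640 with 10% FBS at 37 °C, 5% CO2, treated with 1 μM agent for 0−24 h; DMSO vehicle control. Vacuole appearance, size and number followed over time by phase-contrast microscopy at constant magnification.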

PC-3 [4] = test: Induction of apoptosis in human PC3 cells assessed as early apoptotic cells at 2 uM after 24 hrs by Annexin V-FITC/propidium iodide based flow cytometric analysis (reference value: 2.3 %); type: functional
Procedure, shortened: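 PC3 cells exposed to 0.5, 1 or 2 μM for 24 h, then stained with Annexin V-FITC and PI and analyzed by FACSCalibur flow cytometry. Populations assigned as necrotic (Annexin V−/PI+), late apoptotic (double positive), normal (Annexin V−/PI−) and early apoptotic (Annexin V+/PI−). DMSO vehicle control.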

PC-3 [5] = test: Induction of cell cycle arrest in human PC3 cells assessed as accumulation in S phase at 1 uM after 24 hrs by […]propidium iodide based flow cytometric analysis (reference value: 21 to 31.6 %); type: functional
PC-3 [6] = test: Growth inhibition of human PC3 cells at IC30 in presence of MG139 assessed as combination index by MTT assay; type: functional
Procedure, shortened: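 PC3 cells incubated with increasing concentrations of compound combined with a second agent (bortezomib or partner compound). Viability determined, combination index calculated: CI < 1 synergism, = 1 additive, > 1 antagonism.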

PC-3 [7] = test: Induction of ER stress in human PC3 cells assessed as formation of vacuoles after 8 to 24 hrs […]; type: functional, cell-based
PC-3 [8] = test: Cytotoxicity against human PC3 cells transfected with LC3-targeting siRNA assessed as reduction in cell viability at 1 uM after 24 hrs by Western blot analysis; type: functional, cell-based
Procedure, shortened: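 PC3 cells plated at 20−30% confluence and transfected 24 h later with 50 nM LC3-targeting or scramble siRNA. After 48 h, cells were exposed to 1 μM compound for a further 24 h. Read-out by Western blot and phase-contrast imaging.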

PC-3 [9] = test: Induction of morphological changes in human PC3 cells incubated for 22 hrs after ER stress inhibitor 4-PBA exposure for 2 hrs by phase-contrast microscopic analysis; type: functional, cell-based
Procedure, shortened: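 PC3 cells pretreated 2 h with 100 μM 4-PBA (ER stress inhibitor), then exposed to agent for a further 22 h. Morphology by phase-contrast microscopy; viability by MTT in parallel.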

PC-3 [10] = test: Induction of cytoplasmic vacuolation in human PC3 cells at 1 uM after 24 hrs by phase-contrast microscopic analysis; type: functional, cell-based; procedure, shortened: as §1

Cc1cc(C)cc(COc2cc3c(cc2OCc2cc(C)cc(C)c2)[C@@H]2C[C@H](O)C[C@@H](C)N2CC3)c1 (racemic)
Activity (PC-3 [1]): inactive
Activity (PC-3M): Active
Activity [2]: Active
IC50 (MCF7): 510 nM
Activity (PC-3 [3]): Tde
Activity (PC-3 [4]): 20.5%
Activity (PC-3 [5]): 10.1 - 20.4%
CI (PC-3 [6]): 0.1 - 0.3
Activity (PC-3 [7]): Active
Activity (PC-3 [8]): inactive
Activity (PC-3 [9]): inactive
Activity (PC-3 [10]): Active
